In the RNAGym collection of RNA variant scans (doi:10.1002/anie.201605470) one finds self-cleavage data, which are given here for 167 variants.

The labels stand for the following.
B1: Osa-1-4 twister ribozyme (parent)
chain: CCGCCUAACACUGCCAAUGCCGGUCCCAAGCCCGGAUAAAAGUGGAGGGGGCGG

The variants in this series derive from B1. In words: self-cleavage, relative activity (ratio to wild type); higher = more cleavage; co-transcriptional. The method in brief: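 The 48 positions downstream of the cleavage site in a 54-nucleotide Oryza sativa twister ribozyme template were synthesised at 97 % wild-type base and 1 % of each other base. The template was transcribed in vitro at 37 °C for 2 h, with self-cleavage allowed during transcription. Reads with or without upstream sequence after deep sequencing marked cleavage status, and relative activity is fraction cleaved normalised to wild type.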
In the case of G13C G50C, the self-cleavage worked out at 0.02. Then G13C G50A, with 0.03; and G13C G50U, with 0.02; and C14A C33A, with 0.03.

Take C14A C33U: the self-cleavage worked out at 0.06. Regarding C14A C33G, the self-cleavage came to 0.01. On to C14A C27G, for which the self-cleavage is 0.03. Consider C14A C27U, for which the self-cleavage came out at 0.04. As for C14A C27A, the self-cleavage stood at 0.07. The same measure for C14A G47C: 0.03; for C14A G47U: 0.05. Then C14A G47A, with 0.04; and U12G U24C, with 0.04. Then U12G U24A, with 0.05; and U12G U24G, with 0.04; and G13A G49U, with 0.02. As for G13A G49C, the self-cleavage came out at 0.02. The same measure for G13A G49A: 0.03. Take C14A C31U: the self-cleavage was determined as 0.04. Then C14A C31G, with 0.02; and C14A C31A, with 0.03. Then G13A G34U, with 0.05. Consider G13A G34A, for which the self-cleavage came to 0.09. Then G13A G34C, with 0.05; and G13A G22U, with 0.04; and G13A G22A, with 0.07. Turning to G13A G22C, the self-cleavage was determined as 0.03.

On to G13C G19C, for which the self-cleavage stood at 0.03. The same measure for G13C G19A: 0.03. Then G13C G19U, with 0.02; and C14A G49A, with 0.02; and C14A G49U, with 0.03.

For C14A G49C, the self-cleavage amounted to 0.01.

As for G13C U43G, the self-cleavage was determined as 0.03. Then G13C U43C, with 0.02; and G13C U43A, with 0.03. C14A G50A: the self-cleavage was 0.09. For the variant C14A G50U, the self-cleavage worked out at 0.07. Take C14A G50C: the self-cleavage came out at 0.08. Then G13C U37G, with 0.04. In the case of G13C U37A, the self-cleavage is 0.02. Turning to G13C U37C, the self-cleavage stood at 0.03. Turning to C14A C52U, the self-cleavage was found to be 0.13. For C14A C52A, the self-cleavage was found to be 0.1.

In the case of C14A C52G, the self-cleavage amounted to 0.13. As for G13C G45U, the self-cleavage was found to be 0.01. Consider G13C G45A, for which the self-cleavage was 0.02. As to G13C G45C, the self-cleavage turned out to be 0.01. As for U12A U43G, the self-cleavage stood at 0.09. The same measure for U12A U43C: 0.11. Consider U12A U43A, for which the self-cleavage was 0.13. The same measure for G13U G23A: 0.02; for G13U G23U: 0.02. Then G13U G23C, with 0; and U12C U18G, with 0.61. With U12C U18A, the self-cleavage was 0.46.

In the case of U12C U18C, the self-cleavage was 0.38. Then C14A G51C, with 0.02; and C14A G51A, with 0.06.

As for C14A G51U, the self-cleavage is 0.04. As for U12G U43G, the self-cleavage turned out to be 0.1. U12G U43A: the self-cleavage turned out to be 0.08. Take U12G U43C: the self-cleavage was 0.08. In the case of C14A G30A, the self-cleavage was found to be 0.02.

With C14A G30U, the self-cleavage stood at 0.62. Then C14A G30C, with 0.03; and C14A C20A, with 0.12; and C14A C20G, with 0.03.

With C14A C20U, the self-cleavage was 0.16. The same measure for G13C G49U: 0.01; for G13C G49C: 0.01; for G13C G49A: 0.01.

With C14A C15U, the self-cleavage was determined as 0.05. The same measure for C14A C15G: 0.05; for C14A C15A: 0.07; for C14A C9U: 0.06.

C14A C9A: the self-cleavage was determined as 0.03. The same measure for C14A C9G: 0.06. Then G13U U18G, with 0.05; and G13U U18A, with 0.03. Then G13U U18C, with 0.03; and G13U G49U, with 0.01; and G13U G49A, with 0.01. G13U G49C: the self-cleavage was found to be 0.01. Then C14G, with 0.21.

For C14A, the self-cleavage was determined as 0.13. Then G13A G23C, with 0.02; and G13A G23A, with 0.04. Regarding G13A G23U, the self-cleavage stood at 0.02. Then C14A G35A, with 0.12.

With C14A G35U, the self-cleavage was found to be 0.09. Then C14A G35C, with 0.05.

On to C14A U18A, for which the self-cleavage turned out to be 0.09.

C14A U18G: the self-cleavage worked out at 0.11. Then C14A U18C, with 0.11; and U12C U37A, with 0.51; and U12C U37G, with 0.66.

Turning to U12C U37C, the self-cleavage is 0.44. G13U G42A: the self-cleavage is 0.02. Consider G13U G42C, for which the self-cleavage came to 0.01.

For G13U G42U, the self-cleavage worked out at 0.01. The same measure for G13C G44U: 0.03. In the case of G13C G44C, the self-cleavage turned out to be 0.03. Turning to G13C G44A, the self-cleavage amounted to 0.02. Then G13A G30U, with 0.02; and G13A G30C, with 0.02; and G13A G30A, with 0.03. As for G13U G22A, the self-cleavage amounted to 0.03.

Regarding G13U G22U, the self-cleavage turned out to be 0.02. In the case of G13U G22C, the self-cleavage was determined as 0.01.

Take G13U U43C: the self-cleavage amounted to 0.03. For G13U U43A, the self-cleavage is 0.02. Regarding G13U U43G, the self-cleavage is 0.04. The same measure for C14A G13C: 0.02. Turning to C14A G13U, the self-cleavage turned out to be 0.02. As for C14A G13A, the self-cleavage was 0.03. As for G13U G51U, the self-cleavage amounted to 0.02.

In the case of G13U G51C, the self-cleavage worked out at 0.01. The same measure for G13U G51A: 0.02; for C14A C32G: 0.03; for C14A C32U: 0.03. Then C14A C32A, with 0.05; and C14A G42C, with 0.05. The same measure for C14A G42U: 0.03; for C14A G42A: 0.05.

Take U12G: the self-cleavage is 0.55. Then U12C, with 0.66; and G13C G23A, with 0.02. Take G13C G23U: the self-cleavage was found to be 0.02. For G13C G23C, the self-cleavage came out at 0.01. The same measure for U12A U18G: 0.76. Then C14A U24A, with 0.03; and C14A U24C, with 0.04; and C14A U24G, with 0.02. The same measure for G13A G35C: 0.05; for G13A G35A: 0.12. Take G13A G35U: the self-cleavage turned out to be 0.08. In the case of G13A G53A, the self-cleavage stood at 0.06. On to G13A G53C, for which the self-cleavage is 0.03. Then G13A G53U, with 0.05; and G13U U37C, with 0.03; and G13U U37G, with 0.04.

As for G13U U37A, the self-cleavage was 0.02.

In the case of C14A G19C, the self-cleavage came to 0.04. The same measure for C14A G19U: 0.07; for C14A G19A: 0.1; for C14A C25G: 0.02. With C14A C25U, the self-cleavage worked out at 0.07.

Consider C14A C25A, for which the self-cleavage is 0.05. The same measure for G13U G34A: 0.02. Then G13U G34C, with 0.03. Then G13U G34U, with 0.03; and G13U G50C, with 0.02.

For G13U G50A, the self-cleavage is 0.03. For G13U G50U, the self-cleavage was found to be 0.03. Then G13C, with 0.03; and G13U, with 0.03; and G13A, with 0.17. Then C14A G45C, with 0.01; and C14A G45A, with 0.04; and C14A G45U, with 0.03. For C14A G44U, the self-cleavage stood at 0.05. Then C14A G44C, with 0.06. The same measure for C14A G44A: 0.07. On to G13C U18A, for which the self-cleavage stood at 0.03.

For the variant G13C U18G, the self-cleavage stood at 0.05. For G13C U18C, the self-cleavage came to 0.04.
